Experimental data reported in ChEMBL document CHEMBL1124344, “5-Piperazinylalkyl-2(3H)-oxazolones with neuroleptic activity” (J Med Chem, 1989).

Legend:
[1] = system: Rattus norvegicus; assay: Antagonistic activity against apomorphine-induced stereotypy in rats, by administering perorally at a dose of 400 mg/kg; format: functional; settings: route oral
How it was run: (§1)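 Male rats fasted overnight and given oral doses in arabic gum suspension (10 mL/kg) 1 h, or 1 and 5 h, before challenge. Apomorphine 3 mg/kg iv, with stereotypy observed 20 min later. ED50 is the dose inhibiting stereotypy in 50% of rats, per Janssen's method. Parenthetical entries give the maximal dose and percent activity.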

[2] = system: Rattus norvegicus; assay: Activity to evoke catalepsy in rats, by administering perorally at a dose of 150 mg/kg; format: functional; settings: route oral
How it was run: (§2)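 Rats fasted overnight and given oral doses in arabic gum suspension (10 mL/kg), 1 h before screening or 1 and 5 h before profile testing. Forelegs placed on a horizontal bar 7 cm high, three times at 5-min intervals. Immobility of at least 15 s counts as catalepsy. ED50 is the dose giving catalepsy in 50% of rats, by probit analysis. Parenthetical entries give the maximal dose and percent activity.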

[3] = system: Mus musculus; assay: Inhibition of spontaneous motor activity in mice, by administering perorally; format: functional; settings: po
How it was run: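 Mice in groups of five were dosed orally with gum arabic suspensions at 10 mL/kg after an overnight fast, with a vehicle control group. Locomotion was counted for 10 min in a photocell activity cage, in at least two groups per dose. ED50, by probit analysis, is the dose giving 50% inhibition against controls.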

[4] = system: Mus musculus; assay: Inhibition of amphetamine-induced hypermobility in mice following p.o. administration.; format: functional; settings: po
How it was run: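 Compounds were given orally to male mice (gum arabic suspension, 10 mL/kg, fasted) in groups of five. Amphetamine 4 mg/kg ip followed 30 min later. After another 10 min, motility was recorded for 15 min with a photocell actophotometer. ED50, by probit analysis, is the dose giving 50% reduction against controls.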

[5] = Lethal dose in mice (LD50) following i.p. dosing; format: toxicity, organism-based; settings: mouse, in vivo, ip
How it was run: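 Acute toxicity tested in mice by the intraperitoneal route. LD50 is the dose killing 50% of treated mice, computed by Finney probit analysis; values are approximate.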

[6] = system: Rattus norvegicus; assay: Activity to evoke catalepsy in rats, by administering perorally at a dose of 70 mg/kg; format: functional; settings: route oral; how it was run: as §2
[7] = system: Mus musculus; assay: Inhibition of spontaneous motor activity in mice, by administering perorally at a dose of 70 mg/kg; format: functional; settings: route oral
How it was run: (§3)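 Mice fasted overnight, then dosed orally with compound (weighed as base) suspended in arabic gum, 10 mL/kg, with vehicle controls; 1 h pretreatment for screening tests, 1 or 5 h for others. Groups of five; locomotor activity counted 10 min in photocell activity cage, at least two groups per dose. ED50 = dose giving 50% inhibition versus controls, by probit analysis.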

[8] = system: Rattus norvegicus; assay: Antagonistic activity against apomorphine-induced stereotypy in rats, by administering perorally at a dose of 70 mg/kg; format: functional; settings: route oral; how it was run: as §1
[9] = system: Mus musculus; assay: Antagonistic activity against amphetamine-induced Hypermobility in mice, by administering perorally at a dose of 70 mg/kg; format: functional; settings: route oral
How it was run: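 Male mice in groups of five, fasted overnight, given oral drug in arabic gum suspension (10 mL/kg) 1 or 5 h ahead. Amphetamine 4 mg/kg ip given 30 min after drug. Ten minutes later locomotion is recorded for 15 min in a photocell actophotometer. ED50 is 50% reduction versus control hypermotility, by probit analysis. Parenthetical entries give the maximal dose and percent activity.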

[10] = system: Mus musculus; assay: Inhibition of spontaneous motor activity in mice, by administering perorally at a dose of 40 mg/kg; format: functional; settings: route oral; how it was run: as §3
[11] = system: Rattus norvegicus; assay: Antagonistic activity against apomorphine-induced stereotypy in rats, by administering perorally at a dose of 40 mg/kg; format: functional; settings: route oral; how it was run: as §1
[12] = system: Rattus norvegicus; assay: Activity to evoke catalepsy in rats, by administering perorally at a dose of 40 mg/kg; format: functional; settings: route oral; how it was run: as §2
[13] = system: Rattus norvegicus; assay: Antagonistic activity against apomorphine-induced stereotypy in rats, by administering perorally; format: functional; settings: po; how it was run: as §1
[14] = system: Rattus norvegicus; assay: Activity to evoke catalepsy in rats, by administering perorally at a dose 150 mg/kg; format: functional; settings: route oral; how it was run: as §2

Row | Structure (SMILES) | inhibition in vivo at 400 mg/kg [1] | inhibition in vivo at 150 mg/kg [2] | ED50 [3] | ED50 [4] | LD50 [5] | inhibition in vivo at 70 mg/kg [6] | inhibition in vivo at 70 mg/kg [7] | inhibition in vivo at 70 mg/kg [8] | inhibition in vivo at 70 mg/kg [9] | inhibition in vivo at 40 mg/kg [10] | inhibition in vivo at 40 mg/kg [11] | inhibition in vivo at 40 mg/kg [12] | ED50 [13] | inhibition in vivo at 150 mg/kg [14]
1 | Oc1nc(-c2ccc(Cl)cc2)c(CCN2CCN(c3ccccc3)CC2)o1 | 0% | 0% | 3 mg/kg | 4.7 mg/kg | > 1000 mg/kg |  |  |  |  |  |  |  |  | 
2 | CSc1ccc(-c2nc(O)oc2CCN2CCN(c3ccccc3)CC2)cc1 |  |  |  |  | 250 mg/kg | 0% | 47% | 0% | 0% |  |  |  |  | 
3 | Oc1nc(-c2ccc(F)cc2)c(CCN2CCN(c3ccc(Cl)cc3Cl)CC2)o1 |  |  |  | 23.9 mg/kg | 1000 mg/kg |  |  |  |  | 45% | 0% | 0% |  | 
4 | CCn1c(-c2ccc(F)cc2)c(CCN2CCN(c3ccccc3)CC2)oc1=O |  |  | 15.4 mg/kg | 17 mg/kg | 750 mg/kg |  |  |  |  |  |  |  | 75 mg/kg | 0%
